Measured values collected from several papers.
Lines come from different studies, so protocols differ.
Target: 5-hydroxytryptamine receptor 3A (HTR3A, Homo sapiens, UniProt P46098)
Tested at: 10 µM
Sequence (P46098 24-478, as in one of the studies): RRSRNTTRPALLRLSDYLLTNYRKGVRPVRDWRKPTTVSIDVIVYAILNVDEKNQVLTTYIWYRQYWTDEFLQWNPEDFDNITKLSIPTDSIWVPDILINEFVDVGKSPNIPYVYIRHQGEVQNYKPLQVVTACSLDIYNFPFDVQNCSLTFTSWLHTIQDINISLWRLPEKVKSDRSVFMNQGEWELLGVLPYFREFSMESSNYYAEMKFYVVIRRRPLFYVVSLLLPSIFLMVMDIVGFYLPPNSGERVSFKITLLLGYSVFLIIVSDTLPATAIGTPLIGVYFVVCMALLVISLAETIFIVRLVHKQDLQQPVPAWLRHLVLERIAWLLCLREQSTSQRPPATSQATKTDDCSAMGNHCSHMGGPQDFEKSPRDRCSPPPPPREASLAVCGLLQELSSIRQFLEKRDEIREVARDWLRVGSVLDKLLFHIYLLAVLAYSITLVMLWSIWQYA

SMILES | effect on | method | inhibition [%]
COc1cc(N[C@@H]2CCCC[C@]2(O)C(F)(F)F)ccc1F | cell-free assay |  | 11.6
O=C1N=C(N2CCCCN2)S/C1=C\c1ccc(F)cc1O | ligand displacement | radioligand | 17
O=C(c1ccc(Cl)cc1)N(Cc1ccccc1)C1CCCCC1 | ligand displacement | radioligand | 1.9
COc1cc2c3c(c1OC)-c1cc4c(cc1CC3N(CC1CC1)CC2c1ccccc1)OCO4 (stereo not shown) | ligand displacement | radioligand | -13.3
CCN(CC)c1ccc(C2Nc3ccc(C(=O)c4ccccc4)cc3NC3=C2C(=O)CC(C)(C)C3)cc1 (stereo not shown) | ligand displacement | radioligand | -5
COc1cc(NC(C)=O)c(Cl)cc1C(=O)Nc1nccs1 | ligand displacement | radioligand | 15.9
CCCNc1nc2ccccc2n1Cc1ccc(Cl)cc1 | cell-free assay |  | -1.96
CC[C@H](CC(=O)O)n1c(=O)c2ncccc2n(Cc2cn(C)c3cc(C)cc(C)c23)c1=O | cell-free assay |  | 0.31
N#Cc1cc(Cn2c(N3CCCC3)nc3ccccc32)ccc1F | cell-free assay |  | -12.4
O=C(NC1C2CCN(CC2)C1Cc1cccnc1)c1cc2ccccc2o1 (stereo not shown) | ligand displacement | radioligand | 25
